CXCR6 block: blocks human CXCR6 beta-arrestin recruitment. O00574. 360,000 tested, 0.36% active. AID 602244. CHO-K1 PathHunter CXCR6 beta-arrestin, luminescence. inhibition, % at 20 µM; in the data active = inhibition above about 34%, passing the limit was not always enough;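 also: antagonist mode with CXCL16 agonist at 10 nM final; 0% = 10 nM CXCL16 with DMSO and 100% = unstimulated wells without agonist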
EBI2 block: antagonists of human EBI2 receptor. P32249. EBI2 beta-arrestin recruitment, luminescence, 7a,25-OHC stimulated. inhibition, % at 5 µM. 360,000 tested, 0.81% active. AID 651636; in the data active = inhibition above about 38%;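 also: enzyme fragment complementation signal reports receptor beta-arrestin coupling in cells; 0% = agonist plus DMSO wells and 100% = wells without agonist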
APJ antag: antagonists of human APJ apelin receptor; P35414; CHO-K1 APJ beta-arrestin complementation, luminescence; inhibition, % at 20 µM; 330,000 tested, 0.32% active;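 active = inhibition above about 40% at 20 µM, limit read from the data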;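 also: cells challenged with 10 nM apelin-13 agonist together with compound; plate controls were apelin-13 plus DMSO wells for no effect and DMSO wells lacking apelin-13 for full effect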
CCR6 antagonist: CCR6 (human) receptor antagonism; CHO-K1 CCR6 PathHunter beta-arrestin, luminescence, CCL20-stimulated; 340,000 tested, 0.49% active; inhibition, % at 20 µM;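 active = compounds whose inhibition of the agonist-driven luminescence signal at 20 µM reaches about 50%, limit read from the data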;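 also: cells stimulated with CCL20 at 14 nM final; plate controls were DMSO with CCL20 for no effect and DMSO without agonist for full effect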
Target sequence (P51684 whole entry, looked up): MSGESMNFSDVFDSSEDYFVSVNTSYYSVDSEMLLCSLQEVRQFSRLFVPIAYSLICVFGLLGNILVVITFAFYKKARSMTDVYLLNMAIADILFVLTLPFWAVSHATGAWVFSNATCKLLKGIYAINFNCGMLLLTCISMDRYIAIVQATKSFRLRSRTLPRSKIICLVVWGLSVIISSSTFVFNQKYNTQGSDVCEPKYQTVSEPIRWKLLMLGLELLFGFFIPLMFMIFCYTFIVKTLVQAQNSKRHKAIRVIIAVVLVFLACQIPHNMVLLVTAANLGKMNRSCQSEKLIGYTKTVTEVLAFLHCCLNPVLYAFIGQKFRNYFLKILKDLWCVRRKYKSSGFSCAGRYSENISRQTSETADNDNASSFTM
B2AR ag: human beta-2 adrenergic receptor agonism by FAP; P07550; Am2.2-beta2AR cells, FAP receptor internalization, flow cytometry; response, % (concentration not given with the values); 340,000 tested, 0.43% active; AID 504454;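 active = response above a set limit, near 3 SD of response in nonfluorescent compounds, cut at about 42% in these data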
APJ agonist: agonists of human APJ apelin receptor | P35414 | CHO-K1 APJ PathHunter beta-arrestin, luminescence; 0% DMSO wells, 100% apelin | activation, % at 20 µM | 330,000 tested, 0.11% active | AID 2520;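 active = activation more than six SD over the plate average, tested at 20 µM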;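 also: 0% = DMSO alone and 100% = apelin-13 at 10 nM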
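Test system: CHO-K1 APJ beta-arrestin complementation cell line. Amount: cell density 1000 per well. Controls: DMSO negative, 10 nM Apelin-13 positive. Signal: luminescent beta-gal fragment complementation, chemiluminescent substrate. Read-out basis: agonist-driven arrestin binding to APJ. Timing: compound stimulation 90 min at 25 °C, detection 60 min.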
EBI2 antag conf: EBI2 (human) antagonism, single concentration confirmation; AID 651997; 2,400 tested, 29% active; inhibition, % at 5 µM; shares compounds with EBI2 block; EBI2 beta-arrestin luminescence, 7a,25-OHC antagonism;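 active = inhibition of at least 50%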
EBI2 agonist: counter-screen for EBI2 antagonists: EBI2 agonist activity. shares compounds with EBI2 block. activation, % at 5 µM. AID 652000. 2,400 tested, under 10 active. EBI2-expressing cells, agonist mode, luminescence, 60 min; 0% vehicle, 100% 7α,25-dihydroxycholesterol control;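 active = activation of at least 50%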
bGal counter: beta-galactosidase inhibition counter-screen. inhibition, % at 5 µM. AID 652176. shares compounds with EBI2 block. 2,400 tested, 1% active. purified beta-galactosidase, luminescent Galacton Star, 15 min;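 active = replicate-average signal at least 3 plate SD below neutral wells, shown as high inhibition, flagging enzyme-inhibiting false positives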;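 also: 0% = DMSO wells with enzyme and 100% = wells lacking enzyme; higher means stronger loss of beta-gal luminescence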
Active calls of the source: *; / = no result shown. A selection: hits, their analogues and other compounds. The true share with any hit is near 1.8%.

SMILES | CXCR6 block | EBI2 block | APJ antag | CCR6 antagonist | B2AR ag | APJ agonist | EBI2 antag conf | EBI2 agonist | bGal counter
CCN(CC)S(=O)(=O)c1ccc2c(c1)nc(SCC(N)=O)n2-c1ccc(OC)cc1 | -2.6 | 11.4 | -17.5 | 3.8 | -1.0 | 1.8 | / | / | /
Cc1ccc(S(=O)(=O)N(C)C[C@@H]2OCc3cn(nn3)CCCC(=O)N([C@H](C)CO)C[C@H]2C)cc1 | -4.6 | -9.0 | / | / | / | / | / | / | /
COc1cc2nc(CN3CCC(Cc4ccccc4)CC3)[nH]c(=O)c2cc1OC | 4.3 | 45.8* | -7.4 | 13.9 | 9.8 | -5.2 | 23.7 | 0.6 | 0.2
O=C(CCCC(=O)OCC(=O)c1ccc(F)cc1)Nc1cc(C(F)(F)F)ccc1Cl | 1.1 | -6.5 | 15.9 | 16.6 | 0.2 | -3.5 | / | / | /
COc1cc(/C=C2/SC(=S)N(Cc3ccccc3)C2=O)ccc1OCC(=O)O | -1.4 | 2.9 | -9.3 | 13.7 | -0.5 | -0.8 | / | / | /
Cc1ccc(Cl)cc1N1CCN(C(=O)c2cc3c(=O)[nH]c4ccccc4c3n2C)CC1 | -7.1 | 72.9* | -1.9 | 10.2 | -9.5 | 5.9 | 63.2* | -0.2 | -13.8
COc1ccc2nc(N/C(N)=N/C(=S)Nc3ccccc3)nc(C)c2c1 | 6.1 | 18.0 | -26.0 | 22.5 | 2.9 | 3.0 | / | / | /
CCC(C(=O)NC1CCCC1)n1c(C2CCCC2)nc2ccccc21 (configuration not stated) | / | -2.4 | / | / | / | / | / | / | /
COc1ccc([C@H]2CC(=O)C[C@@H](CCn3cc(-c4nccn4C)nn3)O2)cc1 | 3.7 | 1.5 | / | / | / | / | / | / | /
Cc1cc(C)c(NC(=O)COC(=O)c2nc3nccc(C)n3n2)c(Cl)c1 | -1.9 | -4.7 | 0.1 | 10.9 | -6.3 | -4.6 | / | / | /
COC(=O)/C=C1/SC(=Nc2ccc(C)cc2C)NC1=O | 3.3 | 71.7* | 19.7 | 8.6 | 16.0 | -2.3 | 72.5* | 0.1 | 3.1
CCCNC(=O)C1(C)CCN(C(=O)c2ccc(C)c(F)c2)C1 (configuration not stated) | 0.5 | 2.2 | / | / | / | / | / | / | /
N#C/C(=C\c1cn(CCOc2ccccc2)c2ccccc12)C(=O)NCc1ccco1 | 7.6 | 46.0* | 9.2 | 29.3 | 4.7 | -6.8 | 22.1 | 0.2 | 7.8
c1csc(C(c2nnnn2C2CCCC2)N2CCOCC2)c1 (configuration not stated) | 0.8 | -5.9 | 1.9 | 1.1 | 2.1 | -5.1 | / | / | /
COc1ccc(N2CCN(C(CNC(=O)C(=O)NCCc3c[nH]c4ccccc34)c3ccco3)CC2)cc1 (configuration not stated) | 10.4 | 49.1* | 1.5 | 0.5 | 5.1 | -0.3 | 45.2 | -1.3 | -22.3
CCOC(=O)N1CCN(C(=O)CNC2CCCCCCC2)CC1 | 2.7 | 45.1* | 8.8 | 13.2 | 5.6 | -4.5 | 10.6 | 0.5 | 4.3
O=C(CSc1c(Cl)cccc1Cl)N1CCC(c2nc3ccccc3s2)CC1 | -16.1 | 2.5 | -22.1 | -5.1 | -3.9 | 1.2 | / | / | /
CCOC1=C2CN(S(=O)(=O)c3ccccc3)[C@H](c3ccccc3)C[C@H]2n2c(=O)n(-c3ccccc3)c(=O)n2C1 | 2.0 | 0.4 | / | / | / | / | / | / | /
CCCCC[C@H](C)N1C[C@@H](COCc2ccccc2)Oc2cc(N3CCC[C@@H]3COC)ccc2S1(=O)=O | 1.2 | 16.7 | / | / | / | / | / | / | /
O=c1c2c3nc4ccccc4nc3n(Cc3ccccc3)c2ncn1Cc1ccco1 | 27.4 | 50.9* | / | 20.2 | 14.7 | / | -1.5 | -1.0 | -12.9
CCOc1ccc(-c2nc(N)ncc2Oc2cccc(OC)c2)c(O)c1 | 1.5 | 47.1* | 1.1 | -2.6 | 13.2 | -1.3 | 38.1 | 2.3 | 3.7
O=C1C=C(Nc2ccc(Cl)cc2)CC(c2ccccc2)C1 (configuration not stated) | -1.7 | 69.9* | 5.6 | 15.9 | -6.7 | -1.0 | 55.1* | -0.2 | 7.6

Source: PubChem BioAssay
